Assay outcomes: PubChem BioAssay, several laboratories
Compounds with a hit are over-represented: about 2.3% of the library has one in this group of screens.
HNF4A DNA FP: change in binding of human HNF4A to DNA, primary screen, biochemical, fluorescence polarization, FITC-DNA; activity change, % at 10 µM; 360,000 tested, 0.3% active; AID 1224865, 2016; 1 h; in the data active means activity change above about 30%, passing the limit was not always enough
CSN deneddyl inh: inhibitors of CSN-mediated cullin deneddylation, primary screen, biochemical, fluorescence polarization, uHTS; COP9 signalosome complex subunit 5 (Homo sapiens), Q92905; AID 651999, 2013; 360,000 tested, 0.38% active; Purified CSN, SCF-Nedd8-OG deneddylation; inhibition, % at 12.5 µM;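 active means pattern-corrected inhibition above about 35%, with an unprinted fluorescence ratio check between 0.5 and 1.5, limit read from the data, passing the limit was not always enough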;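 further: 0% = enzyme with substrate and 100% = substrate without enzyme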
Target sequence (Q92905 whole entry, looked up, one chain of several): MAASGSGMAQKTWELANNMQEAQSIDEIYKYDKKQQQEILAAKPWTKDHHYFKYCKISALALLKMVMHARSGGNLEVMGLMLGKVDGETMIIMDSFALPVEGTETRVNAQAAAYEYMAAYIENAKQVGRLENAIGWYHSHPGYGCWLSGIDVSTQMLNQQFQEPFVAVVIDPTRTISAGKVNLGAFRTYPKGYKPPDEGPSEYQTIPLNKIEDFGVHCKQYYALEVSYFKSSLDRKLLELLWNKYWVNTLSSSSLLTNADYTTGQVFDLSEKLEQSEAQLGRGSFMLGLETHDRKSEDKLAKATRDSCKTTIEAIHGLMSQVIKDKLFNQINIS
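test system = HEK293T-derived human Csn5 enzyme | amount = 0.24 nM Csn5 enzyme, final concentration | medium = Tris/NaCl/DTT buffer, pH 7.5 | schedule = 90 min reaction at room temperature | signal = FP | evaluation = inhibition of Csn5 cleavage, % | compound dosing = single dose of 12.5 µM compound with 0.25% DMSO | probe or stimulus = 10 nM SCFSkp2-Nedd8OG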
TPT1 inhibitor: Candida albicans TPT1 enzyme inhibitors, primary screen, biochemical, fluorescence polarization; tRNA 2'-phosphotransferase TPT1 (Candida albicans SC5314); recombinant caTPT1, FP RNA substrate dephosphorylation; inhibition, % at 5 µM; 300,000 tested, 0.81% active; AID 1962, 2009;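 active means inhibition above the mean of all tested compounds plus 3 SD, set per screening campaign, cut at about 24% in these data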;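 further: plate controls were DMSO alone for no effect and ferristatin control at 100 nM for full effect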
CRFR2-BP ag: agonists of CRF-BP/CRF-R2 complex, primary screen, cell-based, HEK293, calcium dye fluorescence, uHTS; calcium dye fluorescence (FLIPR); percent of saturating CRF peptide response; activation, % at 13.2 µM; 350,000 tested, 0.46% active; AID 588473, 2011;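 active means activation of at least 50%, plus an integration ratio under a set limit after plate pattern correction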;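 further: plate controls were neutral control wells without compound for no effect and CRF at EC100 for full effect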
Rpn11 block: Rpn11 (PSMD14) deubiquitinase inhibitors, primary screen, biochemical, fluorescence polarization, uHTS | 26S proteasome non-ATPase regulatory subunit 14 (Homo sapiens), O00487 | human 26S proteasome, Ub4-pepOG fluorescence polarization; 20S core pre-blocked with epoxomicin | calls only at 20 µM | 360,000 tested, 0.59% active | AID 588493, 2011;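 active means inhibition at 20 µM, scaled to each plate's controls, above about 33%, limit read from the data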
CRFR2-BP antag: antagonists of CRF-BP/CRF-R2 complex, primary screen, cell-based, HEK293, calcium dye fluorescence, uHTS; CRF-induced calcium fluorescence; inhibition, % at 11.8 µM; 350,000 tested, 0.59% active; AID 588475, 2011;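 active means inhibition of the ligand-induced calcium signal above about 50% at the single tested concentration, limit read from the data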
* hit, by the source's call.

Screening O=C(C(=C1N(Cc2ccc(Cl)nc2)CCN1Cc1ccc(Cl)nc1)[N+](=O)[O-])C(Cl)Cl returned HNF4A DNA FP 1, CSN deneddyl inh 1, TPT1 inhibitor -1, CRFR2-BP ag 148*, Rpn11 block inactive and CRFR2-BP antag -91.
For CCn1c(O)c(C=Nc2ccc(S(N)(=O)=O)cc2)c(=O)n(CC)c1=S the results were HNF4A DNA FP 6, CSN deneddyl inh -5, TPT1 inhibitor 20, CRFR2-BP ag -2 and CRFR2-BP antag 2.
`COc1ccc(/C=C2\C(=O)NC(=S)N(C)C2=O)cc1C` gave HNF4A DNA FP -70, CSN deneddyl inh 22, TPT1 inhibitor 1, CRFR2-BP ag 3, Rpn11 block active and CRFR2-BP antag 3.
Cc1c(C(=O)Nc2ccccc2)cc(-c2ccccc2)n1CCCN1CCOCC1 was read as HNF4A DNA FP -1, CSN deneddyl inh -4, TPT1 inhibitor -1, CRFR2-BP ag -1, Rpn11 block inactive and CRFR2-BP antag -17.
CC1=CC(=O)OC2CC3OC4C[C@@H](C)C5OC6CC7O[C@]8(C)C/C=C\C9OC%10CC%11OC(CC(C)C%12OCCO%12)CC(O)[C@]%11(C)OC%10CC9OC8C[C@]7(C)O[C@]6(C)CCC5OC4C[C@]3(C)OC12 (some centres undefined) was read as HNF4A DNA FP -1, CSN deneddyl inh -1, CRFR2-BP ag 75*, Rpn11 block inactive and CRFR2-BP antag -32.
Screening COc1ccc(-c2cc(-c3ccccc3)[n+](C)c(-c3ccccc3)c2)cc1 returned HNF4A DNA FP 1, CSN deneddyl inh -16, TPT1 inhibitor -4, CRFR2-BP ag 0, Rpn11 block inactive and CRFR2-BP antag 10.
For Cc1cc(OC(=O)c2ccco2)c2c3c(c(=O)oc2c1)CCCC3 the results were HNF4A DNA FP 0, CSN deneddyl inh 7, TPT1 inhibitor -2, CRFR2-BP ag 0, Rpn11 block inactive and CRFR2-BP antag 40.
Cc1cc(OC(=O)c2cccs2)c2c3c(c(=O)oc2c1)CCCC3 was read as HNF4A DNA FP 2, CSN deneddyl inh 1, TPT1 inhibitor -2, CRFR2-BP ag 12, Rpn11 block inactive and CRFR2-BP antag 52*.
Screening C=C(CC1CC(O)[C@]2(C)OC3CC4OC5C[C@]6(C)O[C@]7(C)CCC8OC9C[C@]%10(C)OC%11C(C)=CC(=O)OC%11CC%10OC9C[C@@H](C)C8OC7CC6O[C@]5(C)C/C=C\C4OC3CC2O1)C(=O)O (some centres undefined) returned HNF4A DNA FP -3, CSN deneddyl inh -5, TPT1 inhibitor 1, CRFR2-BP ag 2, Rpn11 block inactive and CRFR2-BP antag -4.
For Cc1ccsc1/C=C1\C(=O)NC(=S)N(C)C1=O the results were HNF4A DNA FP -2, CSN deneddyl inh 1, TPT1 inhibitor -2, CRFR2-BP ag 1, Rpn11 block inactive and CRFR2-BP antag 3.
Screening COc1ccc(-[n+]2c(-c3ccccc3)cc(-c3ccc(C)cc3)cc2-c2ccccc2)cc1 returned HNF4A DNA FP -5, CSN deneddyl inh 5, TPT1 inhibitor 0, CRFR2-BP ag 82*, Rpn11 block inactive and CRFR2-BP antag -81.
For CCOC(=O)Cn1cc(C=C2C(=O)N(C)C(=O)N(C)C2=O)c2ccccc21 the results were HNF4A DNA FP -1, CSN deneddyl inh -13, TPT1 inhibitor 23, CRFR2-BP ag 66*, Rpn11 block inactive and CRFR2-BP antag -49.
`CN(C)C1=NP(N(C)C)(N(C)C)=NC(c2ccccc2)=N1` gave HNF4A DNA FP -1, CSN deneddyl inh -4, TPT1 inhibitor -1, CRFR2-BP ag -1, Rpn11 block inactive and CRFR2-BP antag 52*.
